Assay results taken from the RNAGym collection of RNA variant scans (doi:10.1126/science.aae0568).
Variants at the floor of the assay were thinned out.

B1: tRNA (parent)
chain: GUUCCGUUGGCGUAAUGGUAACGCGUCUCCCUCCUAAGGAGAAGACUGCGGGUUCGAGUCCCGUACGGAACG

Variants of: B1
Assay: yeast fitness relative to wild type (ratio to wild type); higher = fitter; tRNA-Arg(CCU), competitive growth, 37 C, YPD
Summary of the method: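 Genotype frequency changes were the basis for Darwinian fitness relative to wild type. The frequencies came from 100-nucleotide paired-end sequencing of gene amplicons from the start population and each end population of pooled yeast strains with tRNA-Arg(CCU) gene variants at the native locus. Competition ran in YPD at 37°C for 24 hours in six replicates, genotypes needed ≥ 100 starting reads, and estimates < 0.5 were set to 0.5.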

Going from GUUCCGUUGGCGUAAUGGUAACGCGUCUCUCUCCUAAAGAGAAGACUGCGGGUUCGAGUCUCGUACGGAACG [C30U G38A C61U] to GUUCCGUUGGCGUAAUGGUAACGCGUCUCUCUCCUAAAGAGAAGACUGCGGAUUCGAGUCCCGUACGGAACG [C30U G38A G52A], the yeast fitness falls from 0.692 to 0.621.

Going from GUUCCGUUGGCGUAAUGGUAACGCGUCUCUCUCCUAACGAGAAGACUGCGGGUUCGAGUCCCGUACGGAACG [C30U G38C] to GUUCCGUUGGCGUAAUGGUAACGCGUCUCUCUCCUAACGGGAAGACUGCGGGUUCGAGUCCCGUACGGAACG [C30U G38C A40G], the yeast fitness falls from 0.66 to 0.569.

Compared with GUUCCGUUGGCGUAAUGGUAACGCGUCUCUCUCCUAACGAGAAGACUGCGGGUUAGAGUCCCGUACAGAACG [C30U G38C C55A G67A], GUUCCGUUGGCGUAAUGGUAACGCGUCUCUCUCCUAACGAGAAGACUGCGGGUUCGAGUCUCGUACGGAACG [C30U G38C C61U] is higher in yeast fitness: ≤ 0.5 for the first, 0.542 for the second.

Going from GUUCCGUUGGCGUAAUGGUAACGCGUCUCUCUCCUAACGAGAAGACUGCGGGUUCGAAUCACGUACGGAACG [C30U G38C G58A C61A] to GUUCCGUUGGCGUAAUGGUAACGCGUCUCUCUCCUAAUGAGAAGACUGCGGGUUCGAGUCCCGUACGGAACG [C30U G38U], the yeast fitness rises from ≤ 0.5 to 0.824.

First: GUUCCGUUGGCGUAAUGGUAACGCGUCUCUCUCCUAAGAAGAAGACUGCGGGUUCGAGUCCCGUACGGAACG [C30U G39A]
Second: GUUCCGUUGGCGUAAUGGUAACGCGUCUCUCUCCUAAGAAGAAGACUGCGGGUUCGAGUCGGGUACGGAACG [C30U G39A C61G C62G]
The yeast fitness of the first is higher: 0.897 for the first, ≤ 0.5 for the second.

First: GUUCCGUUGGCGUAAUGGUAACGCGUCUCUCUCCUAAGCAGAAGACUGCGGGAUCGAGUCCCGUACGGAACG [C30U G39C U53A]
Second: GUUCCGUUGGCGUAAUGGUAACGCGUCUCUCUCCUAAGCAGAAGACUGCGGGUUCGAGUCCCGCACGGAACG [C30U G39C U64C]
The yeast fitness of the first is lower: ≤ 0.5 for the first, 0.528 for the second.

Compared with GUUCCGUUGGCGUAAUGGUAACGCGUCUCUCUCCUAAGGAAAAGACUGCGGGUUCGAGUCCCGUACGGAACG [C30U G41A], GUUCCGUUGGCGUAAUGGUAACGCGUCUCUCUCCUAAGGACAAGACUGCGGGUUCGAGUCCCGUACGGAACG [C30U G41C] is lower in yeast fitness: 0.842 for the first, 0.651 for the second.

First: GUUCCGUUGGCGUAAUGGUAACGCGUCUCUCUCCUAAGGACAAGACUGCGGGUUCGAGUCCCGUACGGUACG [C30U G41C A69U]
Second: GUUCCGUUGGCGUAAUGGUAACGCGUCUCUCUCCUAAGGACAAGACUGCGGGUUCGAGUCCCGUACGGAUCG [C30U G41C A70U]
The yeast fitness of the first is lower: ≤ 0.5 for the first, 0.567 for the second.

GUUCCGUUGGCGUAAUGGUAACGCGUCUCUCUCCUAAGGAGAAAACUGCGGGUUCGAGUCCCGUUCGGAACG [C30U G44A A65U] and GUUCCGUUGGCGUAAUGGUAACGCGUCUCUCUCCUAAGGAGAAAACUGCGGGUUCGAGUGCCGUACGGAACG [C30U G44A C60G] cannot be ordered by yeast fitness: ≤ 0.5 for the first, ≤ 0.5 for the second.

GUUCCGUUGGCGUAAUGGUAACGCGUCUCUCUCCUAAGGAGAACACUGCGGGUUCGAGUCCCGUUCGGAACG [C30U G44C A65U] and GUUCCGUUGGCGUAAUGGUAACGCGUCUCUCUCCUAAGGAGAACACUGCGAGUUCGAGUCUCGUACGGAACG [C30U G44C G51A C61U] cannot be ordered by yeast fitness: ≤ 0.5 for the first, ≤ 0.5 for the second.

Going from GUUCCGUUGGCGUAAUGGUAACGCGUCUCUCUCCUAAGGAGAAGACUCCGGGUUCGAGUCCCGUACGGAACG [C30U G48C] to GUUCCGUUGGCGUAAUGGUAACGCGUCUCUCUCCUAAGGAGAAGACUGCAGGUUCGAGUCCCGUACGAAACG [C30U G50A G68A], the yeast fitness falls from 0.872 to ≤ 0.5.

Going from GUUCCGUUGGCGUAAUGGUAACGCGUCUCUCUCCUAAGGAGAAGACUGCCGGUUCGAGUCCCGUACGGAGCG [C30U G50C A70G] to GUUCCGUUGGCGUAAUGGUAACGCGUCUCUCUCCUAAGGAGAAGACUGCCGGUUCGAGUCCCGUAUGGAACG [C30U G50C C66U], the yeast fitness rises from ≤ 0.5 to 0.526.

Compared with GUUCCGUUGGCGUAAUGGUAACGCGUCUCUCUCCUAAGGAGAAGACUGCGAGUUCGAGUCCCGUACGGAACG [C30U G51A], GUUCCGUUGGCGUAAUGGUAACGCGUCUCUCUCCUAAGGAGAAGACUGCGCGUUCGAGUCCCGUACGGAACG [C30U G51C] is lower in yeast fitness: 0.7 for the first, 0.535 for the second.

GUUCCGUUGGCGUAAUGGUAACGCGUCUCUCUCCUAAGGAGAAGACUGCGCGUUCGAAUCCCGUACGGAACG [C30U G51C G58A] and GUUCCGUUGGCGUAAUGGUAACGCGUCUCUCUCCUAAGGAGAAGACUGCGCGUUCGAGUCCCGUACAGAACG [C30U G51C G67A] cannot be ordered by yeast fitness: ≤ 0.5 for the first, ≤ 0.5 for the second.

GUUCCGUUGGCGUAAUGGUAACGCGUCUCUCUCCUAAGGAGAAGACUGCGGAUUCGAGUCCCGUACGCAACG [C30U G52A G68C] and GUUCCGUUGGCGUAAUGGUAACGCGUCUCUCUCCUAAGGAGAAGACUGCGGAUCCGAGUCCCGUACGGAACG [C30U G52A U54C] cannot be ordered by yeast fitness: ≤ 0.5 for the first, ≤ 0.5 for the second.

Going from GUUCCGUUGGCGUAAUGGUAACGCGUCUCUCUCCUAAGGAGAAGACUGCGGGUUCAAGUCCCGUACCGAACG [C30U G56A G67C] to GUUCCGUUGGCGUAAUGGUAACGCGUCUCUCUCCUAAGGAGAAGACUGCGGGUUCGAAUCGCGUACGGAACG [C30U G58A C61G], the yeast fitness falls from 0.603 to ≤ 0.5.

Going from GUUCCGUUGGCGUAAUGGUAACGCGUCUCUCUCCUAAGGAGAAGACUGCGGGUUCGAGUCCCAUACGGAACG [C30U G63A] to GUUCCGUUGGCGUAAUGGUAACGCGUCUCUCUCCUAAGGAGAAGACUGCGGGUUCGAGUCCCCUACGGAACG [C30U G63C], the yeast fitness rises from 0.729 to 0.757.

Going from GUUCCGUUGGCGUAAUGGUAACGCGUCUCUCUCCUAAGGAGAAGACUGCGGGUUCGAGUCCCGUACAGAACG [C30U G67A] to GUUCCGUUGGCGUAAUGGUAACGCGUCUCUCUCCUAAGGAGAAGACUGCGGGUUCGAGUCCCGUACCGAACG [C30U G67C], the yeast fitness falls from 0.921 to 0.864.

GUUCCGUUGGCGUAAUGGUAACGCGUCUCUCUCCUAAGGAGAAGACUGCGGGUUCGAGUCCCGUACGAAACG [C30U G68A] showed a yeast fitness of 0.744.
